Screening data (PubChem BioAssay)
HER2 expr 66K: lowers expression of human Her2 kinase. P04626. SKBR-3 HER2 protein level, AlphaScreen, 18-24 h; hits give low values. HER2 level % of control, % at 10 µM. 65,000 compounds, 0.69% hits. AID 645;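 active = HER2 level under 5% of the carrier-only control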;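 note: lower value means stronger loss of Her2 protein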
PostGolgi yeast: growth inhibition of a yeast mutant, post-Golgi transport screen. 98,000 compounds, 0.9% hits. post-Golgi transport phenotypic cell assay. AID 739. inhibition, % at 10 µM;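 note: yeast cells grown in 1536-well plates; yeast grown about 18 h at 30C before absorbance read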
tolC growth inh: E. coli tolC mutant growth inhibition | 65,000 compounds, 2.2% hits | E. coli BW25113 tolC mutant growth, OD615 | growth inhibition, % at 10 µM (by protocol);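 active = growth inhibition at or above a cutoff equal to the mean over every tested compound plus 3 SD, cut at about 60% in these data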;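 note: growth measured after 20 h incubation at 37 °C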
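signal = optical density read at 615 nm | test system = E. coli ΔtolC::kan strain BW25113 | timing = 20 h compound exposure of bacteria at 37 °C | buffer or medium = LB medium plus 50 µg/mL kanamycin | compound dosing = 10 µM final, single dose | evaluation = % inhibition of E. coli growth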
E coli WT exp: growth inhibitors of E. coli BW25113 wild type; growth inhibition, % at 100 µM; AID 710; OD600 absorbance; 98,000 compounds, 0.15% hits;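 active = growth inhibition above about 50% at one test dose, limit read from the data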;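 note: growth measured after 20 h incubation at 37 °C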
PostGolgi ctrl: growth of the yeast control strain, post-Golgi counter-screen | efflux-deficient yeast background strain, growth absorbance A615, 16 h | inhibition, % at 10 µM | 98,000 compounds, 5% hits
Of the large screens only hits and unclear results are named; the others gave an inactive call. Only some compounds are listed: those with a hit (about 6.6% of all), similar ones and a draw of the others. Cut-off read from the data, not from the text of the source, unless noted: active = inhibition above about 30%; inactive = the rest.

CCCCC1CCC(c2nc(-c3cccnc3)no2)CC1 (configuration not stated)	none
O=c1c2c(-c3ccco3)csc2nc(SCc2cn3cccnc3n2)n1-c1ccccc1	PostGolgi ctrl 35.9
Cc1cc(C)nc(-n2nc(C)c(Sc3ccc(F)cc3)c2N)n1	PostGolgi ctrl 51
CC(C)COC(=O)NCCOC(=O)Nc1cccc(Cl)c1	tolC growth inh 89
Fc1ccc(-n2nnnc2-c2cnc(-c3cccs3)nc2C(F)(F)F)cc1	PostGolgi ctrl 46 (no result: HER2 expr 66K, tolC growth inh)
O=C1CC(c2ccccc2)CC(O)=C1C=NCCN1CCNCC1 (configuration not stated)	none
COC(=O)NC1CSCC1OC(=O)CN1C(=O)c2ccccc2C1=O (configuration not stated)	PostGolgi ctrl 40
COc1ccccc1OCc1nc(Cc2ccc(Cl)cc2)no1	none
CCn1cc(/C=N/N=C2\CCC3C4CCc5cc(O)ccc5C4CC[C@]23C)c(C)n1 (some centres not stated)	none (no result: HER2 expr 66K, tolC growth inh)
OC(CN1CCN(c2cccc(C(F)(F)F)c2)CC1)c1c[nH]c2ccccc12 (configuration not stated)	HER2 expr 66K -22.4
COc1cccc(N2CCN(c3ncnc4c3[nH]c3ccccc34)CC2C)c1 (configuration not stated)	PostGolgi ctrl 44
Cn1c(C(=O)NCCN2CCc3ccccc3C2)cc2c(=O)n(C)c3ccccc3c21	PostGolgi ctrl 34.1
CNc1nnc(-c2cc3ccccc3oc2=O)s1	none
COc1ccccc1-c1nnc2sc(-c3cc4ccccc4o3)nn12	PostGolgi ctrl 41
O=C(Nc1ccc(Cl)cc1)Nc1ccc2c(c1)N1CCN=C1S2	HER2 expr 66K -8.2
Cc1ccc(CN(c2ccc(C(=O)Nc3cccnc3)cc2)S(C)(=O)=O)cc1	none (no result: HER2 expr 66K, tolC growth inh)
CN1/C(=C\C(=O)COc2ccc3c(c2)OCO3)C(C)(C)c2ccccc21	tolC growth inh 88.9
Cc1ccc2c(c1)[nH]c1c(N3CCN(Cc4ccccc4)CC3)ncnc12	tolC growth inh 100.0
O=C1OC(c2ccc(O)cc2)(c2ccc(O)cc2)c2ccccc21	tolC growth inh 72 (no result: PostGolgi yeast, E coli WT exp, PostGolgi ctrl)
Cc1cc(OC(=O)c2ccc(S(=O)(=O)N(C)C)cc2)cc(=O)o1	none
CC(=O)NC1(c2cccc(F)c2)CCN(C(=O)Nc2ccc(C#N)cc2)CC1	none
N#Cc1c(NC(=O)c2cccnc2)sc2c1CCC2	none (no result: HER2 expr 66K, tolC growth inh)
CC(=O)N1CN(CCCn2ccnc2)Cc2c1sc1c2CCCC1	none
O=C(Nc1nc(-c2ccc(Cl)s2)cs1)c1cccs1	none
CCC(C)(C)NC(=O)CN(CC1CCCO1)C(=O)CCC(=O)Nc1nccs1 (configuration not stated)	none
Cc1cc(C)c(S(C)(=O)=O)c(Oc2cccc(Cl)c2)n1	PostGolgi yeast 32 (no result: HER2 expr 66K, tolC growth inh)
CCCS(=O)(=O)c1cn2cccc(N)c2c1S(=O)(=O)CCC	PostGolgi ctrl 31.3
Cc1cc(NC(=O)CN2CCc3ccccc3C2)nc2c1c(=O)oc1ccccc12	none (no result: PostGolgi yeast, E coli WT exp, PostGolgi ctrl)
O=c1c2[nH]c3ccccc3c2ncn1C1CCCCC1	PostGolgi yeast 34
Cc1onc(-c2ccccc2Cl)c1C(=O)N1CCCc2ccccc21	none
O=C(CN(C1CCCCC1)C1CCCCC1)N1CCc2ccccc2C1	none (no result: HER2 expr 66K, tolC growth inh)
Cn1c(Cn2c(=O)sc3ccccc32)nnc1SCC(=O)Nc1ccc2c(c1)OCO2	none
CCn1c(CCNC(=O)c2cccs2)nnc1SCC(=O)c1ccc(OC)cc1	none (no result: PostGolgi yeast, E coli WT exp, PostGolgi ctrl)
Cc1nn(C)cc1/C=N\NC(=O)c1ccc2c(c1)c(C)c(C)n2Cc1ccccc1	none (no result: HER2 expr 66K, tolC growth inh)
CCCCCOC(=O)Cc1c(O)c2ccccc2[nH]c1=O	none
CCOC(=O)N1CCC(NC(=O)C2CCN(c3ccc(N4CCOCC4)nn3)CC2)CC1	PostGolgi ctrl 36
Cc1c(C(=O)OC2CCCC2C)[nH]c2c1C(=O)CCC2 (configuration not stated)	tolC growth inh 84
c1ccc(-c2ccc(-c3cnc4n3CCCCC4)cc2)cc1	PostGolgi yeast 81 (no result: HER2 expr 66K, tolC growth inh)
Cc1ccc(N=Cc2c(O)n(-c3ccc4c(c3)OCO4)c(=O)c3ccccc23)cc1	PostGolgi yeast 30 (no result: HER2 expr 66K, tolC growth inh)
CO/N=C/c1ccc(Sc2ccccc2N)c([N+](=O)[O-])c1	PostGolgi ctrl 32 (no result: HER2 expr 66K, tolC growth inh)
O=C(CSc1c[nH]c2ccccc12)NCc1ccc2c(c1)OCO2	none (no result: HER2 expr 66K, tolC growth inh)
